Our source for the IC50 and inhibition values is ChEMBL document CHEMBL1136707, “From pure FPP to mixed FPP and CAAX competitive inhibitors of farnesyl protein transferase” (Bioorg Med Chem Lett, 2003).

For experiment [1], the target named is Protein farnesyltransferase (Homo sapiens, UniProt P49354+P49356). In words: Inhibition of farnesylation of H-Ras in DLD-1 cells. The experiment is classed as functional, cell-based.
The target of experiment [2] is T1, Protein farnesyltransferase (Bos taurus) (UniProt P29702+P49355). In words: Inhibition of FPTase at 100 nM using 0.5 uM Dansyl-GCVLS. It counts as protein-complex assay. In outline:
(§1)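 Peptide-dependence study using purified bovine FPTase. Dansyl-GCVLS substrate concentration was varied with the inhibitor at a single fixed concentration, and activity was reported as percent enzyme inhibition.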

Experiment [3] deals with T1, Protein farnesyltransferase (Bos taurus). The experiment in a line: Inhibition of FPTase at 100 nM using 20 uM Dansyl-GCVLS. The experiment is classed as protein-complex assay. The method in brief: as §1
The target is the same in experiment [4]. The experiment in a line: Inhibition of FPTase at 100 nM using 20 uM FPP as substrate. The experiment is classed as protein-complex assay. The method in brief:
(§2)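 FPP-dependence study using purified bovine FPTase. Dansyl-GCVLS peptide was held at a fixed level of […] while FPP concentration was varied. Inhibitor was tested at a single fixed concentration, and the read-out was percent inhibition of farnesylation.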

For experiment [5] the target is unchanged. The experiment in a line: Inhibition of FPTase at 100 nM using 10 uM Dansyl-GCVLS. The experiment is classed as protein-complex assay. In outline:
as §1

Experiment [6] shares this target. The experiment in a line: Inhibition of FPTase at 100 nM using 0.5 uM FPP as substrate.
Experiment [7] shares this target. The experiment in a line: Inhibition of FPTase at 100 nM using 5 uM FPP as substrate. It counts as protein-complex assay. The method in brief: as §2
Experiment [8] shares this target. In words: Inhibition of FPTase at 100 nM using 10 uM FPP as substrate. It counts as protein-complex assay. In outline:
as §2

Experiment [9] shares this target. In words: Inhibition of FPTase at 100 nM using 2 uM Dansyl-GCVLS. The experiment is classed as protein-complex assay. The method in brief: as §1
For experiment [10] the target is unchanged. The experiment in a line: Inhibition of FPTase at 100 nM using 1 uM Dansyl-GCVLS. The experiment is classed as protein-complex assay. The method in brief: as §1
For experiment [11] the target is unchanged. In words: Inhibition of FPTase at 100 nM using 5 uM Dansyl-GCVLS. It counts as protein-complex assay. In outline: as §1
Experiment [12] has the same target. In words: Inhibition of FPTase at 100 nM using 2 uM FPP as substrate. The experiment is classed as protein-complex assay. The method in brief:
as §2

Experiment [13] has as its target Protein farnesyltransferase (Bos taurus, UniProt P29702+P49355). The experiment in a line: In vitro inhibition of bovine Farnesyl transferase. It counts as protein-complex assay. In outline:
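Purified bovine FPTase, assayed as in ref 15, with dansyl-GCVLS peptide and FPP as substrates, both at […].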

Experiment [14] addresses T1, Protein farnesyltransferase (Bos taurus). The experiment in a line: Inhibition of FPTase at 10 nM using 5 uM FPP as substrate. The experiment is classed as protein-complex assay. The method in brief:
as §2

Experiment [15] has the same target. The experiment in a line: Inhibition of FPTase at 10 nM using 1 uM Dansyl-GCVLS. The experiment is classed as protein-complex assay. In outline: as §1
For experiment [16] the target is unchanged. The experiment in a line: Inhibition of FPTase at 10 nM using 20 uM FPP as substrate. It counts as protein-complex assay. In outline:
as §2

The target is the same in experiment [17]. In words: Inhibition of FPTase at 10 nM using 20 uM Dansyl-GCVLS. The experiment is classed as protein-complex assay. In outline: as §1
For experiment [18] the target is unchanged. The experiment in a line: Inhibition of FPTase at 10 nM using 1 uM FPP as substrate. The experiment is classed as protein-complex assay. The method in brief:
as §2

Experiment [19] shares this target. The experiment in a line: Inhibition of FPTase at 10 nM using 0.5 uM Dansyl-GCVLS. The experiment is classed as protein-complex assay. The method in brief:
as §1

Experiment [20] shares this target. In words: Inhibition of FPTase at 10 nM using 2 uM Dansyl-GCVLS. It counts as protein-complex assay. The method in brief: as §1
Experiment [21] shares this target. In words: Inhibition of FPTase at 10 nM using 0.5 uM FPP as substrate. It counts as protein-complex assay. In outline:
as §2

For experiment [22] the target is unchanged. The experiment in a line: Inhibition of FPTase at 10 nM using 2 uM FPP as substrate. The experiment is classed as protein-complex assay. The method in brief:
as §2

For experiment [23] the target is unchanged. The experiment in a line: Inhibition of FPTase at 10 nM using 10 uM FPP as substrate. It counts as protein-complex assay. The method in brief:
as §2

The target is the same in experiment [24]. The experiment in a line: Inhibition of FPTase at 10 nM using 10 uM Dansyl-GCVLS. The experiment is classed as protein-complex assay. In outline:
as §1

By IC50 is commonly meant the concentration that inhibits the measured activity by half. Lower therefore signals inhibition by little substance. As to `CC(C)=CCC/C(C)=C/CC/C(C)=C/CC(NCc1cncn1Cc1ccc(C#N)cc1)C(=O)N[C@@H](Cc1ccccc1)C(=O)O` (stereo partly drawn), inhibition in experiment [1] was half-maximal at 5000 nM (IC50). In other words, the single-digit micromolar range.
As usually defined, the inhibition is the relative decrease from the control value, in per cent. A higher inhibition goes with a strong effect. As to `CC(C)=CCC/C(C)=C/CC/C(C)=C/CC(C(=O)N[C@@H](Cc1ccccc1)C(=O)O)P(=O)(O)O` (stereo partly drawn), the inhibition in experiment [2] is 43%; in experiment [3], 38%; in experiment [4], 10%; in experiment [5] it was 33%; in [6] it was 80%; in experiment [7], 9%. For the same compound, the inhibition in [7] (in the assay text read “1 uM FPP” for “5 uM FPP”) amounted to 72%; in [8] it was 9%; in [9], 41%; in [10], 42%; in experiment [11] it was 34%; in experiment [12], 37%. Moreover, the IC50 in experiment [1] is above 10000 nM; in experiment [13] it was 83 nM.
`CC(C)=CCC/C(C)=C/CC/C(C)=C/CC(NCc1cncn1C)C(=O)NCc1ccccc1` (stereo not drawn) yielded a concentration for half-maximal inhibition (IC50) in experiment [13] above 10000 nM.
On the same count and under the same terms, the same measure for `CC(C)=CCC/C(C)=C/CC/C(C)=C/CC1C(=O)N(Cc2ccccc2)C(=O)N1Cc1cncn1C` (stereo not drawn): 700 nM; for `CC(C)=CCC/C(C)=C/CC/C(C)=C/CC1C(=O)N(Cc2ccccc2)C(=O)N1Cc1cncn1Cc1ccc(C#N)cc1` (stereo not drawn): 200 nM.
On to `CC(C)=CCC/C(C)=C/CC/C(C)=C/CC(NCc1cncn1Cc1ccc(C#N)cc1)C(=O)NCc1ccccc1` (stereo not drawn), for which the inhibition is 38% in experiment [14]; 41% in [15]; 32% in experiment [16]; 3% in experiment [17]; 55% in [18]; 49% in [19]. The inhibition in [20] is 38%; in [21], 54%; in [11] (10 nM, in the assay text read “10 nM” for “100 nM”) it was 27%; in experiment [22], 42%; in experiment [23], 36%; in experiment [24] it was 14%. The 50% inhibitory concentration (IC50) in experiment [1] came to 1000 nM; in [13] it was 6 nM.
Take `CC(C)=CCC/C(C)=C/CC/C(C)=C/CC(C(=O)NCc1ccccc1)N(Cc1cncn1Cc1ccc(C#N)cc1)S(=O)(=O)c1ccccc1` (stereo not drawn): the concentration for half-maximal inhibition (IC50) in experiment [1] is above 10000 nM; in [13], 40 nM.
Take `CC(C)=CCC/C(C)=C/CC/C(C)=C/CC(C(=O)N[C@@H](Cc1ccccc1)C(=O)O)N(Cc1cncn1C)S(=O)(=O)c1ccccc1` (stereo partly drawn): the IC50 worked out at 10000 nM in [1] and 470 nM in [13].
In the same order, the values of `CC(C)=CCC/C(C)=C/CC/C(C)=C/CC(C(=O)NCc1ccccc1)N(Cc1cncn1C)S(=O)(=O)c1ccccc1` (stereo not drawn) are 1000 nM and 670 nM.
